# Reference: ChEMBL document CHEMBL1926561, “Neuroprotective efficacy of quinazoline type phosphodiesterase 7 inhibitors in cellular cultures and experimental stroke model” (Eur J Med Chem, 2012)
# Activity calls are given as the source filed them. The calls are words filed in the database; no cut-off is given here.
# What was measured:
# [1] = Permeability of the compound after 2.5 hrs by PAMPA-BBB assay
# [2] = target: T1, High affinity 3',5'-cyclic-AMP phosphodiesterase 7A (Homo sapiens, UniProt Q13946); assay: Inhibition of PDE7A assessed as hydrolysis of [3H]cAMP at 10 uM after 20 mins by scintillation proximity assay
# T1 sequence (Q13946 whole entry): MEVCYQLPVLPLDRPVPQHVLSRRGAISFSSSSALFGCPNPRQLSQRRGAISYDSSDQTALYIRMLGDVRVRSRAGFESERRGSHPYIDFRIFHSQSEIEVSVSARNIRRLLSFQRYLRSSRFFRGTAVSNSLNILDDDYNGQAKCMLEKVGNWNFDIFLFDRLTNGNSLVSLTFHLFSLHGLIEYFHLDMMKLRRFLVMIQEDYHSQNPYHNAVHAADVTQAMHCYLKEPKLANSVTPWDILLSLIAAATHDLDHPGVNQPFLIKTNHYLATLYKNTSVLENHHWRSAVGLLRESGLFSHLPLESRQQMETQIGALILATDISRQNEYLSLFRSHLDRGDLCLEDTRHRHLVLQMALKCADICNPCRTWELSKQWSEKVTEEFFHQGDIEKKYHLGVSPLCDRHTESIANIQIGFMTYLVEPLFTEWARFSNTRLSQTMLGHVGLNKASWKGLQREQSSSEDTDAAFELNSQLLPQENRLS
# Procedure, shortened: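 PDE7A1 enzyme (0.02 units) incubated with 5 nCi [³H]cAMP plus inhibitor in kit assay buffer, 20 min at 30 °C. Scintillation binding beads (1 mg) then added to capture [³H]AMP, shaken 1 h at room temperature, settled 30 min, radioactivity counted.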
# Mus musculus = assay: Neuroprotective effect against middle cerebral artery occlusion-induced focal cerebral ischemia in Swiss mouse stroke model assessed as reduction in infarct volume at 5 mg/kg after 15 mins (reference value: 15.4 +/- 1.1 %); assay type: functional; parameters: scale not given: the % may be the effect or the level left
# Astrocyte [3] = assay: Antiinflammatory activity against P2 rat astrocytes assessed as inhibition of LPS-induced nitrite production at 30 uM administered 1 hr before LPS challenge measured after 24 hrs by Griess reaction; assay type: functional, cell-based
# Procedure, shortened: (§1)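 Astrocytes from neonatal (P2) rat cortex, grown in HAMS/DMEM (1:1) with 10% FBS, shaken to remove microglia and oligodendrocytes, then expanded. Cells were pretreated with compound for 1 h, then stimulated with LPS for 24 h. Nitrite in the medium was measured by Griess reaction. Means ± SD of three independent experiments.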
# Cerebral cortex neuron = assay: Antiinflammatory activity against E18 rat primary cortical neurons assessed as inhibition of […] at 30 uM […] measured after 24 hrs by Griess reaction; assay type: functional, cell-based
# Procedure, shortened: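 Rat E18 cortical neurons, plated on poly-lysine/gelatin and kept in Neurobasal with B-27, used at 7 days in culture. They were exposed for 24 h, with or without inhibitor, to cell-free supernatant from LPS-stimulated primary microglia. Nitrite in the medium was measured by Griess reaction. Means ± SD of three independent experiments.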
# Microglia [4] = assay: Antiinflammatory activity against rat microglial assessed as inhibition of LPS-induced nitrite production at 30 uM administered 1 hr before LPS challenge measured after 24 hrs by Griess reaction; assay type: functional
# Procedure, shortened: (§2)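 Rat microglia shaken off 15-day mixed glial cultures and kept in HAMS/DMEM (1:1) with 10% FBS plus 10 ng/ml GM-CSF; purity >98% by OX42 staining. Cells were pretreated with compound for 1 h, then given LPS for 24 h. Nitrite in the medium was measured by Griess reaction. Means ± SD of three independent experiments.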
# Astrocyte [5] = assay: Antiinflammatory activity against P2 rat astrocytes assessed as inhibition of LPS-induced nitrite production at 10 uM administered 1 hr before LPS challenge measured after 24 hrs by Griess reaction; assay type: functional, cell-based; procedure, shortened: as §1
# [6] = target: T1, High affinity 3',5'-cyclic-AMP phosphodiesterase 7A; assay: Inhibition of PDE7A assessed as hydrolysis of [3H]cAMP after 20 mins by scintillation proximity assay
# Procedure, shortened: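 Purified PDE7A1 (0.02 units) was incubated with 5 nCi [3H]cAMP and inhibitor in kit assay buffer for 20 min at 30 °C. Scintillation beads binding [3H]AMP were added, shaken 1 h at room temperature and left to settle 30 min, then radioactivity was counted. IC50 came from a sigmoidal dose-response fit of radioactivity vs log concentration.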
# Microglia [7] = assay: Antiinflammatory activity against rat microglial assessed as inhibition of LPS-induced nitrite production at 1 uM administered 1 hr before LPS challenge measured after 24 hrs by Griess reaction; assay type: functional; procedure, shortened: as §2
# Microglia [8] = assay: Antiinflammatory activity against rat microglial assessed as inhibition of LPS-induced nitrite production at 10 uM administered 1 hr before LPS challenge measured after 24 hrs by Griess reaction; assay type: functional; procedure, shortened: as §2
smiles,measurement,setting,value
CN(C)CCCN1c2ccccc2Sc2ccccc21 [PROMAZINE],Papp at 2.5 h,[1],7.7 ×10⁻⁶ cm/s
O=c1c2ccccc2[nH]c(=S)n1-c1cccnc1,inhibition,[2],10%
S=c1[nH]c2ccccc2c(=S)n1-c1ccccc1,Activity,Mus musculus,10.8%
same,Papp at 2.5 h,[1],23.8 ×10⁻⁶ cm/s
same,Activity,Astrocyte [3],Active
same,Activity,Cerebral cortex neuron,Active
same,Activity,Microglia [4],Active
CCn1cc(C(=O)O)c(=O)c2cc(F)c(N3CCNCC3)nc21 [ENOXACIN],Papp at 2.5 h,[1],1.2 ×10⁻⁶ cm/s
O=c1c2cccnc2[nH]c(=S)n1-c1cccc(Br)c1,inhibition,[2],12.8%
O=c1c2cccnc2[nH]c(=S)n1-c1ccccc1,inhibition,[2],-3.1%
O=c1c2ccccc2[nH]c(=S)n1-c1ccccc1,Activity,Astrocyte [3],Active
same,Activity,Cerebral cortex neuron,Active
same,Activity,Microglia [4],Active
COc1ccc(CCn2c(=O)[nH]c3ccc(Br)cc3c2=O)cc1,inhibition,[2],-8.3%
COc1ccc(Cn2c(=O)[nH]c3ncccc3c2=O)cc1,inhibition,[2],8%
Cn1c(=O)c2c(ncn2C)n(C)c1=O [CAFFEINE],Papp at 2.5 h,[1],1.7 ×10⁻⁶ cm/s
COc1cc2[nH]c(=S)n(CCN3CCOCC3)c(=O)c2cc1OC,inhibition,[2],17.9%
O=c1c2cccc(Cl)c2[nH]c(=S)n1-c1c(F)cccc1F,inhibition,[2],74.9%
same,Activity,Astrocyte [5],Active
same,IC50,[6],6.1 µM
same,Activity,Microglia [7],Active
O=c1c2ccncc2[nH]c(=S)n1-c1ccccc1,inhibition,[2],9.3%
O=c1c2ccccc2[nH]c(=S)n1CCN1CCOCC1,inhibition,[2],13.2%
O=c1c2ccccc2[nH]c(=S)n1CCN1CCCCC1,inhibition,[2],21.2%
CNCCCN1c2ccccc2CCc2ccccc21 [DESIPRAMINE],Papp at 2.5 h,[1],15.7 ×10⁻⁶ cm/s
Cc1cc(Br)c2[nH]c(=S)n(-c3ccccc3)c(=O)c2c1,inhibition,[2],4%
COc1cc2[nH]c(=S)n(CCN3CCCCC3)c(=O)c2cc1OC,inhibition,[2],12.7%
COc1cc2[nH]c(=S)n(-c3cccnc3)c(=O)c2cc1OC,inhibition,[2],19%
O=c1[nH]c2ccccc2c(=O)n1-c1ccc(Br)cc1F,inhibition,[2],2.5%
COc1ccc(Cn2c(=O)[nH]c3ccccc3c2=O)cc1,inhibition,[2],9.3%
COc1ccc(CCn2c(=O)[nH]c3cnccc3c2=O)cc1,inhibition,[2],22.1%
O=c1c2cccc(Cl)c2[nH]c(=S)n1-c1ccccc1Br,inhibition,[2],63.4%
same,Activity,Astrocyte [5],Active
same,Activity,Microglia [8],Active
same,IC50,[6],1.8 µM
COc1ccc(CCn2c(=O)[nH]c3ccccc3c2=O)cc1,inhibition,[2],-7.2%
Cc1cccc2c(=O)n(-c3ccccc3Br)c(=S)[nH]c12,Papp at 2.5 h,[1],23.9 ×10⁻⁶ cm/s
same,Activity,Astrocyte [3],Active
same,Activity,Cerebral cortex neuron,Active
same,Activity,Microglia [4],Active
COc1cc2[nH]c(=S)n(-c3ccccc3)c(=O)c2cc1OC,inhibition,[2],13.2%
O=c1c2ccncc2[nH]c(=S)n1-c1cccnc1,inhibition,[2],2.7%
